In ChEMBL document CHEMBL4732257, “The optimization and characterization of functionalized sulfonamides derived from sulfaphenazole against Mycobacterium tuberculosis with reduced CYP 2C9 inhibition” (Bioorg Med Chem Lett, 2021):
Converted amounts (≈) assume the structure as drawn.

Legend:
[1] = system: Mycobacterium tuberculosis; experiment: Antimycobacterial activity against Mycobacterium tuberculosis H37Rv assessed as bacterial growth inhibition; assay type: functional
CYP2C9 = CYP2C9 (Homo sapiens, UniProt P11712); experiment: Inhibition of CYP2C9 (unknown origin) at 0.5 uM relative to control; assay type: ADME
Sequence of CYP2C9 (P11712 whole entry): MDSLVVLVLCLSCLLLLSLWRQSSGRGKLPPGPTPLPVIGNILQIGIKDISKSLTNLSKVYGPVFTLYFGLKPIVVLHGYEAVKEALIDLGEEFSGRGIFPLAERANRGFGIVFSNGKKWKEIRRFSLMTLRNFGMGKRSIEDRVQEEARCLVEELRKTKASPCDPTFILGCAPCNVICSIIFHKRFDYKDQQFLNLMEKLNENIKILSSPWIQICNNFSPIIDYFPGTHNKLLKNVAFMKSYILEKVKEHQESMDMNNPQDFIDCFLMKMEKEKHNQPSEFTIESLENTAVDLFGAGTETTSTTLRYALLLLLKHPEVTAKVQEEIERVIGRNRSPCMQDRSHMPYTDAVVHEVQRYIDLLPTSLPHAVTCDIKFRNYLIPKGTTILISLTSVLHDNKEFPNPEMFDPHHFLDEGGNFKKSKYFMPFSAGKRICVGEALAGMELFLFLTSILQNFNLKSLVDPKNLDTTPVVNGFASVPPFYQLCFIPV

Vero = experiment: Cytotoxicity against African green monkey Vero cells assessed as reduction in cell viability; assay type: cell-based; settings: Chlorocebus sabaeus
Method in brief: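 Vero cells exposed to the compounds; IC50 taken as the concentration inhibiting 50% of cell growth relative to an untreated control.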

Cytochrome P450 2C9 = Cytochrome P450 2C9 (Homo sapiens, UniProt P11712); experiment: Inhibition of CYP2C9 (unknown origin); assay type: ADME
Sequence of Cytochrome P450 2C9 (P11712 whole entry): as above

Structure (SMILES) | MIC90 [1] | other results
Nc1ccc(S(=O)(=O)Nc2nc3ccccc3o2)cc1 | > 32 mg/L | 
CN(c1ccnn1-c1ccccc1)S(=O)(=O)c1ccc(N)cc1 | > 32 mg/L | 
Cc1ccc(-c2ccc(-n3nccc3NS(=O)(=O)c3ccc(N)cc3)cc2)cc1 | 31 mg/L (≈ 76.7 µM) | inhibition at 0.5 µM (CYP2C9): 2.2%
Nc1ccc(S(=O)(=O)Nc2ccc3cnn(-c4ccccc4)c3c2)cc1 | > 32 mg/L | 
Nc1ccc(S(=O)(=O)Nc2nc3ccccc3s2)cc1 | 14.3 mg/L (≈ 46.7 µM) | inhibition at 0.5 µM (CYP2C9): 4.8%
Nc1ccc(S(=O)(=O)Nc2ccnn2-c2ccc([N+](=O)[O-])cc2)cc1 | 10.3 mg/L (≈ 28.7 µM) | 
Nc1ccc(S(=O)(=O)Nc2cc(-c3ccccc3)nn2-c2ccccc2)cc1 | > 32 mg/L | 
Nc1ccc(S(=O)(=O)Nc2ccc3scnc3c2)cc1 | > 32 mg/L | 
CNc1ccc(S(=O)(=O)Nc2ccnn2-c2ccccc2)cc1 | > 32 mg/L | 
CC(C)(C)c1cc(NS(=O)(=O)c2ccc(N)cc2)n(-c2ccccc2)n1 | > 32 mg/L | 
Cc1ccc(C)c(-n2nccc2NS(=O)(=O)c2ccc(N)cc2)c1 | > 32 mg/L | 
Nc1ccc(S(=O)(=O)Nc2ccnn2-c2ccc(C(F)(F)F)cc2)cc1 | > 32 mg/L | 
O=C(c1ccc(S(=O)(=O)Nc2ccnn2-c2ccccc2)cc1)N1CCNCC1 | > 32 mg/L | 
Nc1ccc(S(=O)(=O)Nc2nc3ccc(-c4ccccc4)cc3s2)cc1 | > 32 mg/L | 
Nc1ccc(S(=O)(=O)Nc2ccnn2-c2ccc(-c3ccccc3)cc2)cc1 | > 32 mg/L | 
O=C(c1ccc(S(=O)(=O)Nc2ccnn2-c2ccccc2)cc1)N1CCCCC1 | 30.1 mg/L (≈ 73.4 µM) | inhibition at 0.5 µM (CYP2C9): 0.2%
COc1ccc(-c2ccc(-n3nccc3NS(=O)(=O)c3ccc(N)cc3)cc2)cc1 | > 32 mg/L | 
COc1ccc(-c2ccc3nc(NS(=O)(=O)c4ccc(N)cc4)sc3c2)cc1 | > 32 mg/L | 
O=S(=O)(Nc1ccnn1-c1ccccc1)c1ccc(N2CCCCC2)cc1 | > 32 mg/L | 
CC(=O)Nc1ccc(S(=O)(=O)Nc2ccnn2-c2ccccc2)cc1 | > 32 mg/L | 

Structure (SMILES) | MIC90 [1] | other results
Nc1ccc(S(=O)(=O)Nc2ccnn2Cc2ccccc2)cc1 | > 32 mg/L | 
Nc1ccc(S(=O)(=O)Nc2ccnn2-c2ccccc2)cc1F | > 32 mg/L | 
Cc1cccc(-n2nccc2NS(=O)(=O)c2ccc(N)cc2)c1 | 12.2 mg/L (≈ 37.2 µM) | 
Nc1cccc(S(=O)(=O)Nc2ccnn2-c2ccccc2)c1 | > 32 mg/L | 
Nc1ccc(S(=O)(=O)Nc2ccnn2C2CCCCC2)cc1 | > 32 mg/L | 
COc1ccc(-n2nccc2NS(=O)(=O)c2ccc(N)cc2)cc1 | 5.69 mg/L (≈ 16.5 µM) | inhibition at 0.5 µM (CYP2C9): 9.1%; IC50 (Vero): > 64 mg/L; IC50 (Cytochrome P450 2C9): 11.5 µM
Nc1ccc(S(=O)(=O)Nc2ccnn2-c2ccc(F)cc2)cc1 | 6.88 mg/L (≈ 20.7 µM) | inhibition at 0.5 µM (CYP2C9): 45.7%; IC50 (Vero): > 64 mg/L
O=C(c1ccc(S(=O)(=O)Nc2ccnn2-c2ccccc2)cc1)N1CCSCC1 | > 32 mg/L | 
COc1cc(N)ccc1S(=O)(=O)Nc1ccnn1-c1ccccc1 | > 32 mg/L | 
Nc1ccc(S(=O)(=O)Nc2ccnn2-c2cccc(F)c2)cc1 | 7.93 mg/L (≈ 23.9 µM) | 
Nc1ccc(-c2ccc(S(=O)(=O)Nc3ccnn3-c3ccccc3)cc2)cc1 | > 32 mg/L | 
CCc1cc(NS(=O)(=O)c2ccc(N)cc2)n(-c2ccccc2)n1 | > 32 mg/L | 
Nc1ccc(S(=O)(=O)Nc2sccc2-c2ccccc2)cc1 | > 32 mg/L | 
Cc1ccc(-n2nccc2NS(=O)(=O)c2ccc(N)cc2)cc1 | 7.33 mg/L (≈ 22.3 µM) | inhibition at 0.5 µM (CYP2C9): 52.3%; IC50 (Vero): > 64 mg/L
Nc1ccc(S(=O)(=O)Nc2ccnn2-c2ccc(Br)cc2)cc1 | 14.5 mg/L (≈ 37 µM) | 
Nc1ccc(S(=O)(=O)Nc2ccnn2C2CCCC2)cc1 | > 32 mg/L | 
NNC(=O)c1ccncc1 [ISONIAZID] | 0.02 mg/L (≈ 0.146 µM) | 
Nc1ccc(S(=O)(=O)Nc2ccnn2-c2ccccc2)cc1 [SULFAPHENAZOLE] | 5.51 mg/L (≈ 17.5 µM) | inhibition at 0.5 µM (CYP2C9): 48.3%; IC50 (Vero): > 64 mg/L
Cc1cc(NS(=O)(=O)c2ccc(N)cc2)n(-c2ccccc2)n1 [SULFAZAMET] | 15.4 mg/L (≈ 46.8 µM) | inhibition at 0.5 µM (CYP2C9): 45%
